Source: PubChem BioAssay
Many of the other results were omitted from the sample, so hits are more common in it than they were.
T cruzi inh: inhibitors of intracellular T. cruzi growth, primary screen, luminescence, NIH3T3 host cells; T. cruzi beta-gal in NIH3T3, 90 h; inhibition, % (no concentration beside the values); 1.4% of 300,000 active; AID 1885, 2009;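 active = mean inhibition across valid replicates above about 55%, limit read from the data; inconclusive = mean below that limit but half or more replicates reach it; inactive = mean below it, under half of replicates reach it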;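 note: signal also drops with host cell toxicity which is not excluded here; higher percent means less beta-gal luminescence so fewer parasites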
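System: NIH/3T3 fibroblasts plus reporter T. cruzi. Medium: DMEM plus 2% FBS. Probe or stimulus: 5000 reporter trypomastigotes per well. Compound: single 50 nL compound addition per well in DMSO. Incubation: co-culture of at least 90 h after 3 h attachment. Detection: GalScreen β-gal luminescence, detergent lysis, 60 min. Evaluation: parasite load inhibition, %.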
Lmaj promast: Leishmania major promastigote growth inhibition, primary screen. inhibition, % at 10 µM. 9% of 200,000 active. Leishmania major promastigotes, resazurin fluorescence viability. AID 1063, 2008; in the data active = inhibition above about 50%;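 note: promastigotes grown with compound for 44 hours at 28 °C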
NLRP3 yeast inh: NALP3 inflammasome inhibitors in reconstituted yeast, primary screen, luminescence, uHTS. Yeast reconstituted NLRP3/ASC/caspase-1, beta-gal luminescence, 24 h. 0.39% of 330,000 active. AID 2825, 2010. inhibition, % at 10 µM;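 active = inhibition of 50% or more; inactive = inhibition below 50%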
Calb FLC: C. albicans growth inhibition with fluconazole, primary screen, CaCi-2 strain, Alamar Blue fluorescence; growth inhibition, % (concentration not given with the values); 0.57% of 300,000 active; C. albicans CaCi-2 + fluconazole, 48 h;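 active = growth inhibition above about 58% in most replicates, limit read from the data, passing the limit was not always enough; inconclusive = exactly half the replicates above a set limit; inactive = most replicates below a set limit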;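 note: all wells also contain fluconazole at 8 µg/ml as a sub-toxic cotreatment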
NALP1 inh: NALP1 inflammasome inhibitors in reconstituted yeast, colorimetric, S. cerevisiae, triplicate retest; S. cerevisiae NALP1/ASC/caspase-1 growth, X-gal OD620, 72 h; inhibition, % at 10 µM; 0.61% of 280,000 active; in the data active = inhibition mostly above about 24%, no sharp cut-off; inactive = mostly below about 32%
PolyA inh: polyadenylation inhibitors in yeast reporter cells, primary screen, luminescence, S. cerevisiae. S. cerevisiae SKY197-pL101 polyadenylation reporter, beta-gal luminescence; efflux-impaired pdr1/pdr3 knockout yeast; score 100 = 6 SD above DMSO. 0.02% of 300,000 active. activity score, % at 12 µM. AID 1875, 2009;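 active = lowest replicate activity score at least 50, where 100 means six control SD above control mean; inconclusive = lowest score under 50 but half or more replicates reach 50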;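 note: yeast exposed to compound for 9 h at 30 °C; higher score means more reporter readthrough which indicates perturbed polyadenylation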
A number is an active result; 0 = inactive; ? = inconclusive; - = not tested or not shown.

SMILES | T cruzi inh | Lmaj promast | NLRP3 yeast inh | Calb FLC | NALP1 inh | PolyA inh
CC(=O)N1CCc2cc(Br)cc(S(=O)(=O)NCCN3CCCCC3C)c21 (configuration not stated) | 0 | 99.2 | 0 | 0 | 0 | 0
Cc1cc2c(n1-c1ccc(Br)cc1)CC(C)(C)CC2=O | 57.9 | 0 | 0 | 0 | 0 | 0
CCn1cc(C(=O)N[C@H](C(=O)NCCCN2CCOCC2)C(C)C)c(=O)c2cc3c(cc21)OCO3 | 0 | - | 0 | 0 | 0 | 0
COc1ccccc1N1CCN(CC(O)COc2ccc(C)c(C)c2)CC1 (configuration not stated) | 0 | - | 0 | 0 | 0 | 0
O=C(COC(=O)c1nn(-c2ccccc2C(F)(F)F)cc1O)c1ccc(OC(F)F)cc1 | 0 | - | 0 | 0 | - | 0
Nc1nc(SCC(=O)c2cccs2)n[nH]1 | 0 | 0 | 0 | 0 | 0 | 0
COc1ccc(/C=N/NC(=O)c2cc(C34CC5CC(CC(C5)C3)C4)[nH]n2)cc1O | 0 | 89.5 | 0 | 0 | - | 0
OCCSc1nc(-c2ccccc2)nc2ccc(F)cc12 | 0 | 0 | 0 | 0 | 0 | 0
Cc1cccnc1NCc1ccc(O)c2ncccc12 | 0 | 58 | 0 | 0 | 0 | 0
Cc1[nH]c2ccc(F)cc2c1CCN(Cc1cccnc1)C(=S)Nc1ccc(F)cc1 | 61.2 | 100.4 | 0 | 0 | 0 | 0
Cc1ccc(S(=O)(=O)c2ccc(Cl)cc2)cc1S(=O)(=O)NC(C)C(=O)O (configuration not stated) | 0 | 52 | 0 | 0 | 0 | 0
COc1cc(CNCCCN2CCOCC2)c(Br)cc1OC(C)C | 0 | - | 0 | 0 | 0 | 0
NS(=O)(=O)c1cccc(NC(=O)COC(=O)CCN2C(=O)c3ccccc3C2=O)c1 | - | - | 0 | - | - | -
Cc1ccc(N(CN2CCCC2=O)C(=O)c2ccccc2)cc1 | 0 | 0 | 0 | ? | 0 | 0
Cc1c(Br)cccc1NC(=O)c1sccc1-n1cccc1 | 0 | 0 | 0 | 0 | 44 | 0
COc1cc2ncnc(NCc3ccc(F)cc3)c2cc1OC | 0 | - | 0 | 0 | 0 | 0
Cc1ccc2c(c1)[C@@H]1CN(C)CC[C@@H]1N2S(=O)(=O)c1ccc([N+](=O)[O-])cc1 | 0 | 0 | 0 | 0 | 0 | 0
O=C(CNC(=O)c1cccc(Br)c1)N/N=C/c1cn[nH]c1-c1ccccc1 | 0 | 67 | 0 | 0 | 0 | 0
CCn1c(SCC(=O)Nc2cc(C)on2)nnc1-c1ccc(S(=O)(=O)N2CCCC2)cc1 | 0 | 69.1 | 0 | 0 | 0 | 0
O=C(CNC(=O)C1COc2ccccc2O1)Nc1cc(Cl)ccc1Cl (configuration not stated) | - | - | 0 | - | - | -
Clc1ccc(SCCOCCN2CCCCC2)cc1 | ? | 98 | 0 | 0 | 0 | 0
Cc1ccc(C)c(S(=O)(=O)N2CCN(C(C(=O)Nc3ccc(F)cc3)c3ccccc3)CC2)c1 (configuration not stated) | 0 | 55.8 | 0 | 0 | 0 | 0
Cc1c(N=Cc2ccc(Br)s2)cccc1[N+](=O)[O-] | 0 | 0 | 0 | 0 | 0 | 0
COc1ccc2[nH]c(=O)c(CN(C(C)=O)C3CCCCC3)cc2c1 | 0 | 0 | 0 | 0 | 0 | ?
Cc1cccc(N2CCN(Cc3cnc(Cl)s3)CC2C)c1 (configuration not stated) | 0 | 78 | 0 | 0 | 0 | 0
SMILES | T cruzi inh | Lmaj promast | NLRP3 yeast inh | Calb FLC | NALP1 inh | PolyA inh
COc1ncnc(OC)c1S(=O)(=O)NCc1ccccc1 | 0 | - | 0 | 0 | 0 | 0
COc1ccc(OC)c(-c2cc(C(=O)Nc3cccc(Cl)c3)no2)c1 | 55 | 0 | 0 | 0 | 0 | 0
Cc1ccc(-n2nc3c(N4CCC(C(=O)NCc5ccccc5C)CC4)nnc(C)c3c2C)cc1 | 0 | - | 0 | 0 | 0 | 0
N#CC1=C(N)Oc2cc(N)ccc2C1c1ccccc1F (configuration not stated) | 0 | - | 0 | 0 | 0 | 0
COc1ccc(S(=O)(=O)NCC(c2cccnc2)N2CCN(Cc3ccccc3)CC2)cc1C (configuration not stated) | 57 | - | 0 | 0 | 0 | 0
CCCCc1cc(=O)oc2cc(OCC(=O)Nc3cccnc3)c(Cl)cc12 | 0 | - | 0 | 0 | 0 | 0
O=C(c1cc2ccccn2n1)N1CCN(c2ccccn2)CC1 | 0 | 0 | 0 | 0 | 0 | 0
COc1ccccc1NS(=O)(=O)c1cc(NC(=O)C(C)C)ccc1N1CCCCC1 | 0 | 0 | 0 | 0 | 0 | 0
CCOC(=O)C(=O)NNc1ccccc1C | 0 | 71.7 | 0 | 0 | 0 | 0
CN(C)Cc1c(O)ccc2oc(Cc3ccccc3)cc12 | 0 | 77 | 0 | 0 | 0 | 0
